Experimental data from ChEMBL document CHEMBL3853352, “Anti-tubercular activities of 5,6,7,8-tetrahydrobenzo[4,5]thieno[2,3-d]pyrimidin-4-amine analogues endowed with high activity toward non-replicative Mycobacterium tuberculosis” (Bioorg Med Chem, 2016).
Converted amounts (≈) assume the structure as drawn.

Key:
[1] = Inhibition of Mycobacterium tuberculosis ADH assessed as decrease in conversion of L-alanine to pyruvate by measuring NADH by spectrophotometry; design: species or system Mycobacterium tuberculosis H37Rv
Method in brief: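 Mtb L-AlaDH oxidative deamination of L-alanine to pyruvate at 37 °C. NADH formation read at 340 nm. Compounds tested from 25 µM to 0.5 µM. Background read from the reaction mixture without enzyme. IC50 values calculated from the concentration series.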

[2] = test system: Mycobacterium tuberculosis; assay: Antimycobacterial activity against Mycobacterium tuberculosis H37Rv after 7 days by MABA; format: functional; conditions: 168 h
Method in brief: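 M. tuberculosis H37Rv inoculum taken from fresh LJ medium, resuspended in 7H9-S (7H9, 0.1% casitone, 0.5% glycerol, OADC), adjusted to McFarland No. 1 and diluted 1:20. Serial two-fold drug dilutions in 7H9-S, with growth and sterile controls. Incubated 7 days at 37 °C in normal atmosphere, then alamar blue added and incubated overnight. MIC = lowest concentration preventing the blue-to-pink change.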

[3] = test system: Mycobacterium tuberculosis; assay: Antimycobacterial activity against dormant stage of Mycobacterium tuberculosis H37Rv assessed as reduction in bacterial growth under nutrient starved conditions at 10 ug/ml for 7 days measured after 28 days; format: functional
Method in brief: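 H37Rv grown in 7H9/OADC, washed twice and resuspended in PBS, then held in sealed bottles at 37 °C for 6 weeks. Starved cultures exposed to compound at 10 ug/ml for 7 days. Cells diluted 10-fold serially to 10^-6 in 7H9/OADC and plated in triplicate. Incubated 28 days at 37 °C without agitation; wells with visible growth scored positive and MPN calculated.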

[4] = test system: Mycobacterium tuberculosis H37Rv; assay: Inhibition of Mycobacterium tuberculosis ADH assessed as decrease in conversion of L-alanine to pyruvate at 25 uM by measuring NADH by spectrophotometry
[5] = target: T1, L-lysine-epsilon aminotransferase (Mycobacterium tuberculosis) (UniProt P9WQ77); assay: Inhibition of Mycobacterium tuberculosis LAT at 25 uM
T1 sequence (whole entry): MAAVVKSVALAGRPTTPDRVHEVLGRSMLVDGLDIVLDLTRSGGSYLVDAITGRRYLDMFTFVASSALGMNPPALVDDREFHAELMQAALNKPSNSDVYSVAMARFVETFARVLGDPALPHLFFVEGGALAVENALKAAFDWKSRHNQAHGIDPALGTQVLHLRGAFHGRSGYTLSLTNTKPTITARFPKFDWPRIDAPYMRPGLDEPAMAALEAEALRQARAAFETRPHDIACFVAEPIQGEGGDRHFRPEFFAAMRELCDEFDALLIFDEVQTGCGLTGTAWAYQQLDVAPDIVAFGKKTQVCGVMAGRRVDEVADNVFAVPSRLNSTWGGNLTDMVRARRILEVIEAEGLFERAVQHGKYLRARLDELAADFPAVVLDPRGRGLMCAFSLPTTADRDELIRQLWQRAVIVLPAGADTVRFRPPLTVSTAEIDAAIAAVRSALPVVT

[6] = Cytotoxicity against mouse RAW264.7 cells assessed as inhibition of cell proliferation at 50 ug/ml after 48 hrs by MTT assay; format: toxicity
Method in brief: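 RAW 264.7 mouse macrophages grown in RPMI with 10% FBS and penicillin/streptomycin, then seeded at about 5000 cells/well on poly-L-lysine-coated plates. Pre-incubated 24 h at 37 °C, 5% CO2, then exposed to compound for 48 h. MTT (0.5 mg/ml) added for 3 h and formazan read at 595 nm.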

## CCc1nc(Nc2ccc(C)cc2)c2c3c(sc2n1)CCCC3
[1]
  IC50: 3.26 µM
[2]
  MIC: 77.3 µM (≈ 25 µg/mL)
[3]
  fold change (FC): >1
[4]
  inhibition: 50%
[5]
  inhibition: < 50%
[6]
  inhibition at 48 h, 50 ug/ml: 15.6%

## Cc1ccc(C)c(Nc2nc(-c3ccccc3)nc3sc4c(c23)CCCC4)c1
[1]
  IC50: 5.82 µM
[2]
  MIC: 2.02 µM (≈ 0.779 µg/mL)
[3]
  fold change (FC): >1
[4]
  inhibition: 50%
[5]
  inhibition: < 50%
[6]
  inhibition at 48 h, 50 ug/ml: 3.23%

## CCc1nc(Nc2ccc(C)cc2C)c2c3c(sc2n1)CCCC3
[1]
  IC50: 7.41 µM
[2]
  MIC: 74.1 µM (≈ 25 µg/mL)
[3]
  fold change (FC): >1
[4]
  inhibition: 50%
[5]
  inhibition: < 50%
[6]
  inhibition at 48 h, 50 ug/ml: 9.65%

## CCc1nc(Nc2ccc(OC)cc2)c2c3c(sc2n1)CCCC3
[1]
  IC50: 4.68 µM
[2]
  MIC: 73.7 µM (≈ 25 µg/mL)
[3]
  fold change (FC): >1
[4]
  inhibition: 50%
[5]
  inhibition: < 50%
[6]
  inhibition at 48 h, 50 ug/ml: 15.2%

## CC[C@@H](CO)NCCN[C@@H](CC)CO [ETHAMBUTOL]
[1]
  IC50: > 25 µM
[2]
  MIC: 7.64 µM (≈ 1.56 µg/mL)

## COc1c(N2C[C@@H]3CCCN[C@@H]3C2)c(F)cc2c(=O)c(C(=O)O)cn(C3CC3)c12 [MOXIFLOXACIN]
[1]
  IC50: > 25 µM
[2]
  MIC: 1.26 µM (≈ 0.506 µg/mL)
[3]
  fold change (FC): 2.7

## NNC(=O)c1ccncc1 [ISONIAZID]
[1]
  IC50: > 25 µM
[2]
  MIC: 0.66 µM (≈ 0.0905 µg/mL)
[3]
  fold change (FC): 1.2
[6]
  inhibition at 48 h, 50 ug/ml: 12.2%

## c1ccc(CCNc2nc(C3CC3)nc3sc4c(c23)CCCC4)cc1
[1]
  IC50: 17 µM
[2]
  MIC: 35.8 µM (≈ 12.5 µg/mL)
[4]
  inhibition: 50%
[5]
  inhibition: < 50%
[6]
  inhibition at 48 h, 50 ug/ml: 17.4%

## Brc1ccc(Nc2nc(C3CC3)nc3sc4c(c23)CCCC4)cc1
[1]
  IC50: 8.93 µM
[2]
  MIC: 15.6 µM (≈ 6.25 µg/mL)
[3]
  fold change (FC): >1
[4]
  inhibition: 50%
[5]
  inhibition: < 50%
[6]
  inhibition at 48 h, 50 ug/ml: 33.4%

## CCc1nc(Nc2ccc(Br)cc2)c2c3c(sc2n1)CCCC3
[1]
  IC50: 6.54 µM
[2]
  MIC: 32.2 µM (≈ 12.5 µg/mL)
[3]
  fold change (FC): >1
[4]
  inhibition: 50%
[5]
  inhibition: < 50%
[6]
  inhibition at 48 h, 50 ug/ml: 12.6%

## c1ccc(CCNc2nc(-c3ccccc3)nc3sc4c(c23)CCCC4)cc1
[1]
  IC50: 5.6 µM
[2]
  MIC: 64.8 µM (≈ 25 µg/mL)
[3]
  fold change (FC): >1
[4]
  inhibition: 50%
[5]
  inhibition: < 50%
[6]
  inhibition at 48 h, 50 ug/ml: 24.6%

## Cc1ccc(Nc2nc(C3CC3)nc3sc4c(c23)CCCC4)c(C)c1
[1]
  IC50: 9 µM
[2]
  MIC: 71.5 µM (≈ 25 µg/mL)
[3]
  fold change (FC): >1
[4]
  inhibition: 50%
[5]
  inhibition: < 50%
[6]
  inhibition at 48 h, 50 ug/ml: 23.9%

## Cc1ccc(Nc2nc(-c3ccccc3)nc3sc4c(c23)CCCC4)c(C)c1
[1]
  IC50: 9.96 µM
[2]
  MIC: 16.2 µM (≈ 6.25 µg/mL)
[3]
  fold change (FC): >1
[4]
  inhibition: 50%
[5]
  inhibition: < 50%
[6]
  inhibition at 48 h, 50 ug/ml: 7.97%

## Fc1ccc(Nc2nc(C3CC3)nc3sc4c(c23)CCCC4)cc1
[1]
  IC50: 8.91 µM
[2]
  MIC: 36.8 µM (≈ 12.5 µg/mL)
[3]
  fold change (FC): >1
[5]
  inhibition: < 50%
[6]
  inhibition at 48 h, 50 ug/ml: 4.82%

## c1ccc(Nc2nc(C3CC3)nc3sc4c(c23)CCCC4)cc1
[1]
  IC50: > 25 µM
[2]
  MIC: 9.72 µM (≈ 3.12 µg/mL)
[5]
  inhibition: < 50%
[6]
  inhibition at 48 h, 50 ug/ml: 8.8%

## Cc1ccc(Nc2nc(C3CC3)nc3sc4c(c23)CCCC4)cc1
[1]
  IC50: 13.4 µM
[2]
  MIC: 74.5 µM (≈ 25 µg/mL)
[4]
  inhibition: 50%
[5]
  inhibition: < 50%
[6]
  inhibition at 48 h, 50 ug/ml: 16.2%

## Clc1ccc(Nc2nc(-c3ccccc3)nc3sc4c(c23)CCCC4)cc1
[1]
  IC50: 2.72 µM
[2]
  MIC: 63.8 µM (≈ 25 µg/mL)
[3]
  fold change (FC): >1
[4]
  inhibition: 50%
[5]
  inhibition: < 50%
[6]
  inhibition at 48 h, 50 ug/ml: 20.8%

## c1ccc(Nc2nc(-c3ccccc3)nc3sc4c(c23)CCCC4)cc1
[1]
  IC50: 11.4 µM
[2]
  MIC: 4.36 µM (≈ 1.56 µg/mL)
[3]
  fold change (FC): >1
[4]
  inhibition: 50%
[5]
  inhibition: < 50%
[6]
  inhibition at 48 h, 50 ug/ml: 7.15%

## CCc1nc(Nc2ccccc2)c2c3c(sc2n1)CCCC3
[1]
  IC50: 15.1 µM
[2]
  MIC: 20.2 µM (≈ 6.25 µg/mL)
[3]
  fold change (FC): >1
[4]
  inhibition: 50%
[5]
  inhibition: < 50%
[6]
  inhibition at 48 h, 50 ug/ml: 7.82%

## COc1ccc(Nc2nc(C3CC3)nc3sc4c(c23)CCCC4)cc1
[1]
  IC50: > 25 µM
[2]
  MIC: 17.8 µM (≈ 6.25 µg/mL)
[3]
  fold change (FC): >1
[5]
  inhibition: < 50%
[6]
  inhibition at 48 h, 50 ug/ml: 34.4%

## Fc1ccc(Nc2nc(-c3ccccc3)nc3sc4c(c23)CCCC4)cc1
[1]
  IC50: 12.2 µM
[2]
  MIC: 33.3 µM (≈ 12.5 µg/mL)
[4]
  inhibition: 50%
[5]
  inhibition: < 50%
[6]
  inhibition at 48 h, 50 ug/ml: 33.4%

## Cc1cccc(C)c1Nc1nc(C2CC2)nc2sc3c(c12)CCCC3
[1]
  IC50: 7.55 µM
[2]
  MIC: 17.9 µM (≈ 6.25 µg/mL)
[3]
  fold change (FC): >1
[4]
  inhibition: 50%
[5]
  inhibition: < 50%
[6]
  inhibition at 48 h, 50 ug/ml: 13.5%

## Cc1ccc(Nc2nc(-c3ccccc3)nc3sc4c(c23)CCCC4)cc1
[1]
  IC50: 7.97 µM
[2]
  MIC: 33.6 µM (≈ 12.5 µg/mL)
[3]
  fold change (FC): >1
[4]
  inhibition: 50%
[5]
  inhibition: < 50%
[6]
  inhibition at 48 h, 50 ug/ml: 41.1%

## CCc1nc(NCc2ccccc2)c2c3c(sc2n1)CCCC3
[1]
  IC50: 6.03 µM
[2]
  MIC: 38.6 µM (≈ 12.5 µg/mL)
[3]
  fold change (FC): >1
[4]
  inhibition: 50%
[5]
  inhibition: < 50%
[6]
  inhibition at 48 h, 50 ug/ml: 7.05%

## Cc1cccc(C)c1Nc1nc(-c2ccccc2)nc2sc3c(c12)CCCC3
[1]
  IC50: 8.82 µM
[2]
  MIC: 8.11 µM (≈ 3.13 µg/mL)
[3]
  fold change (FC): >1
[4]
  inhibition: 50%
[5]
  inhibition: < 50%
[6]
  inhibition at 48 h, 50 ug/ml: 25.5%

## CCc1nc(Nc2cc(C)ccc2C)c2c3c(sc2n1)CCCC3
[1]
  IC50: > 25 µM
[2]
  MIC: 74.1 µM (≈ 25 µg/mL)
[5]
  inhibition: < 50%
[6]
  inhibition at 48 h, 50 ug/ml: 29.9%

## CO[C@H]1/C=C/O[C@@]2(C)Oc3c(C)c(O)c4c(O)c(c(/C=N/N5CCN(C)CC5)c(O)c4c3C2=O)NC(=O)/C(C)=C\C=C\[C@H](C)[C@H](O)[C@@H](C)[C@@H](O)[C@@H](C)[C@H](OC(C)=O)[C@@H]1C [RIFAMPIN]
[1]
  IC50: > 25 µM
[2]
  MIC: 0.23 µM (≈ 0.189 µg/mL)
[3]
  fold change (FC): 2
[6]
  inhibition at 48 h, 50 ug/ml: 9.56%

## Clc1ccc(Nc2nc(C3CC3)nc3sc4c(c23)CCCC4)cc1
[1]
  IC50: 11.1 µM
[2]
  MIC: 8.78 µM (≈ 3.12 µg/mL)
[4]
  inhibition: 50%
[5]
  inhibition: < 50%
[6]
  inhibition at 48 h, 50 ug/ml: 15.5%
